Assay outcomes from PubChem.
RAM inhibit – inhibitors of the yeast RAM network, primary screen, dse1pr::URA3 reporter, 5-FOA selection; actives 1.8% (n = 190,000); AID 868, 2007; inhibition, % at 50 µM; S. cerevisiae dse1pr::URA3 reporter, 5-FOA growth OD615, 2 d; analog-sensitive cbk1-as2 kinase mutant strain;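 active = inhibition above a set limit, 3 SD over mean compound inhibition, cut at about 8.4% in these data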;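 note: 0% = DMSO-only wells with no growth and 100% = 10 µM 1-NA-PP1 full growth; inhibition rescues growth on 5-FOA so higher OD means more RAM inhibition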
Measles CPE – compounds protecting cells from measles virus cytopathic effect, primary screen, measles RdRp inhibitor project, single point, MLSMR library, absorbance; actives 1.5% (n = 140,000); AID 841, 2007; protection (pct of control), % at 4 µM; Measles virus-infected cells, CPE protection; in the data active = protection mostly above about 24%, no sharp cut-off; inactive = mostly below about 26%
hDAT+cocaine – changed hDAT dopamine uptake under cocaine IC80, either direction, primary screen, cocaine antagonist project, cell-based, LLC-PK1 hDAT, [14C]-dopamine uptake, MLSMR; LLC-PK1 hDAT cells, [14C]-dopamine uptake with cocaine IC80; actives deviate in either direction; B-score at 10 µM; actives 1.3% (n = 110,000);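 active = Z score or B-score, a plate-position-corrected score, falls beyond the plate's 99.7% confidence bounds, in either direction; inactive = both scores lie inside the 99.7% bounds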;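 note: scored against the spread of the other compound wells on the same plate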
Target sequence (Q01959 whole entry, looked up): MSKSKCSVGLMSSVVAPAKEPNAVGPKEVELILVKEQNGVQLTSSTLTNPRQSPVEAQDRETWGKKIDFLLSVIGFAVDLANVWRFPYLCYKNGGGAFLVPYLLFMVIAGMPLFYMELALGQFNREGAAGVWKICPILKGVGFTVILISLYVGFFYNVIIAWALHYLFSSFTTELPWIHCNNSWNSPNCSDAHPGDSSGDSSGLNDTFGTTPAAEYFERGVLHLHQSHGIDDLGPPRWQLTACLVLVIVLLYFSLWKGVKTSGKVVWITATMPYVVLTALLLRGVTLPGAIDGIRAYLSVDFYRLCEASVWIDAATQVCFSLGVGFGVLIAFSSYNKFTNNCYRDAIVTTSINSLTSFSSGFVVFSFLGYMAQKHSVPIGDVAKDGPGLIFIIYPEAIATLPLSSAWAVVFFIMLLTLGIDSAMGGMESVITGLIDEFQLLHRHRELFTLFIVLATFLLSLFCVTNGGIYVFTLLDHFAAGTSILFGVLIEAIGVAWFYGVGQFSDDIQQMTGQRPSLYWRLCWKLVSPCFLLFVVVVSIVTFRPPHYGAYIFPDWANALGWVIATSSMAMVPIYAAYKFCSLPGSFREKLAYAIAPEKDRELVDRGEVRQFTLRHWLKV
WT yeast gro inh – growth inhibition of WT strain, primary screen, mitochondrial fusion inhibitor project, WT and mutant strains, chemical genetic | mitochondrial fusion phenotypic screen | inhibition, % at 10 µM | actives 2.1% (n = 190,000) | AID 1362, 2008; in the data active = inhibition above about 58%; tested in S. cerevisiae
Yeast growth inh – growth inhibitors of yeast BB579 in restrictive medium, primary screen, yeast lifespan-shortening project, S. cerevisiae; OD615, 48 h; inhibition, % at 10 µM; actives 0.51% (n = 140,000); AID 804, 2007;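 active = inhibition above a set limit, 3 SD over the mean compound inhibition, cut at about 44% in these data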
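System: DeaD yeast strain BB579; buffer or medium: CSMM-D dextrose restrictive medium; technique: OD at 615 nm; schedule: 4 h cell preincubation, 48 h compound exposure, 30 °C humidified; doses: single 10 µM dose; controls: amphotericin B 10 µg/mL, positive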
Yeast life ext – compounds extending yeast replicative lifespan, primary screen, S. cerevisiae, OD615; S. cerevisiae growth with nicotinamide; deaD strain in restrictive glucose medium; actives 0.68% (n = 130,000); inhibition of the nicotinamide effect, % at 10 µM; AID 775, 2007;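 active = inhibition above a set limit, placed 3 SD over the median of all compounds, cut at about 26% in these data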;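 note: 0% = nicotinamide-treated wells and 100% = cells grown without nicotinamide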
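Material: Modified budding yeast, DeaD strain | Medium: Restrictive glucose medium | Probe or stimulus: 1.5 mM nicotinamide | Dosing: Single dose 10 µM compound, 0.25% DMSO | Times: 48 h at 30 °C | Technique: OD615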
Active calls of the source: *; · = no result shown. Most compounds without a hit are left out; they make up all but 6.1% or so of the library.

SMILES	RAM inhibit	Measles CPE	hDAT+cocaine	WT yeast gro inh	Yeast growth inh	Yeast life ext
Cc1ccc(S(=O)(=O)NCCSc2nnnn2-c2cc(C)ccc2C)cc1	10*	10	-2.3	8	-46	-6
CN1CCN(C(=O)C2CC(c3c(F)cccc3Cl)=NO2)CC1 (stereo not given)	2	2	-0.27	-19	-66	-2
O=C(NC(c1ccccc1)c1ccccc1)c1cccc(S(=O)(=O)NCc2ccccc2)c1	8.6*	1	·	-20	-17	8
Cc1nc(-c2cccnc2)sc1C(=O)Nc1ccc(Cl)cc1	8	33*	0.8	4	-5	-6
COc1ccc(-c2cc3nc(-c4ccccc4)cc(N4CCC5(CC4)OCCO5)n3n2)cc1	6	12	0.83	-2	-12	-21
COc1ccc(-c2cc(C(F)(F)F)nc(SCC(=O)NCCCN3CCOCC3)n2)cc1	1	·	·	-4	·	·
Cn1cc(Cl)c(C(=O)N/N=C/c2ccc(OS(=O)(=O)c3ccccc3)cc2)n1	0	13	-0.28	-6	-11	·
COC(=O)CCC(=O)Nc1ccc(Br)cc1	1	4	-0.51	6	-56	-28
Cc1ccc(NC(=O)CCCSc2ccccc2)cc1S(=O)(=O)N1CCOCC1	8.9*	·	·	5	·	·
CCC1Oc2ccc(C)cc2N(CC(=O)NCCC2=CCCCC2)C1=O (stereo not given)	3	8	-0.12	7	-26	-18
CCOC(=O)c1c2c3c(cccc3[nH]c1=O)C(=O)c1ccccc1-2	3	·	·	-15	·	·
CCN(CC(=O)Nc1cccc(OC)c1)C(=O)c1ccc(C)s1	0	18	-0.75	-8	-29	-17
CC(C)OP(=O)(OC(C)C)C(O)c1ccc2c(c1)OCO2 (stereo not given)	1	10	·	5	-42	2
O=C(COc1ccccc1)N1CCN=C1SCc1cccnc1	1	6	0.95	5	56*	-16
Cc1ccc(C)c(NC(=O)CCC(=O)NNC(=O)c2cccc([N+](=O)[O-])c2)c1	3	10	-0.8	4	-33	-10
COC(=O)[C@@H](NC(=O)Nc1ccc(S(N)(=O)=O)cc1)C(C)C	3	31*	·	-14	-34	5
O=C(NC1(C(F)(F)F)C(=O)Nc2c1c(=O)[nH]c(=O)n2Cc1ccco1)C1CCCCC1 (stereo not given)	1	17	-1	3	-32	-3
CC1Nc2ccccc2C(=O)N1NC(=O)c1ccc(Br)cc1 (stereo not given)	1	·	·	0	·	·
COC(=O)C1CCN(C(=O)c2cc(OC)c(OC)c(OC)c2)CC1	0	4	0.35	78*	-41	-4
O=C(CCCOc1ccc(Cl)cc1Cl)N1CCc2ccccc2C1	0	35	1.4	80*	-22	·
O=[N+]([O-])c1cccc(-c2nnc(SCc3cccnc3)o2)c1	2	·	·	-20	·	·
COc1ccc(-c2cc(C(F)(F)F)n3nc(C(=O)N(C)Cc4ccccc4)cc3n2)cc1OC	4	·	·	-3	·	·
Cc1nc(S/C(=C/c2ccc(-c3cccc(Cl)c3)o2)C(=O)O)n[nH]1	6	9	·	71*	-59	-9
Cc1ccc(C(=O)/C=C/c2ccc(Br)cc2)o1	2	10	-0.0043	-5	-45	-4
COc1ccc(Oc2nc(OC)cc(OC)n2)cc1	1	·	·	-2	·	·
SMILES	RAM inhibit	Measles CPE	hDAT+cocaine	WT yeast gro inh	Yeast growth inh	Yeast life ext
COc1cccc(S(=O)(=O)NCc2ccc(C(=O)Nc3ccc(Cl)c(Cl)c3)cc2)c1	3	11	-0.31	6	1	-12
C=CCN1C(=O)S/C(=C\c2ccc(N3CCOCC3)cc2C)C1=O	8.6*	5	0.76	-6	-25	-5
Cc1ccc(OCc2nnc(SCC(=O)O)n2N)cc1	0	40*	0.17	9	-14	-7
Cc1cc(C)n(-c2nc(C)nc3c2cnn3-c2ccccc2)n1	3	8	·	65*	-51	-15
O=[N+]([O-])c1cc(Oc2cccnc2)cc([N+](=O)[O-])c1	0	55*	·	10	2	-4
Cc1cccnc1NC(=S)Nc1ccc(Br)cc1Cl	8.5*	·	·	28	·	·
CCCN1C(=O)/C(=C/c2ccncc2)SC1=S	1	8	·	-5	-48	54*
CC1(c2ccc(OC(F)F)cc2)NC(=O)N(/N=C/c2c(O)ccc3ccccc23)C1=O (stereo not given)	-1	11	·	29	-29	14
COc1ccc(C(=O)N2CCC(n3c(C)nc4cc(F)ccc43)CC2)cc1OC	1	21	2.8*	-13	-23	-10
CCOC(=O)c1c(NC(=O)C(C)NCc2ccco2)sc2c1CCC(C)C2 (stereo not given)	-2	7	-0.25	15	-45	-17
O=C(COC(=O)CCc1nc2ccccc2s1)Nc1ccc(Cl)cn1	2	14	·	21	-11	-1
O=S(=O)(Nc1cccc2ncccc12)c1cccs1	1	3	-0.042	59*	4	10
Cc1noc(C)c1COC(=O)Cc1ccc(Cl)cc1	1	48*	0.48	-20	-21	2
CC1(C)Cc2ccccc2C(/C(=N\Nc2cccc(Cl)c2)C(N)=O)=N1	0	4	·	60*	-22	-8
CCOCCn1c(N2CCN(c3ccccc3)CC2)nc2c1c(=O)n(C)c(=O)n2C	0	5	-0.062	-18	-43	-14
Cc1nn(-c2ccccc2)c2nc(C(F)(F)F)[nH]c(=O)c12	-1	41*	·	-20	7	-2
CSc1ccc(CN(C)CC(=O)Nc2cccc(Br)c2)cc1	1	6	·	48	-57	-7
COc1ccc(/C=C/C(=O)NCCc2ccc(S(N)(=O)=O)cc2)cc1	2	56*	·	0	-18	0
O=C(CSc1nc2ccccc2s1)c1cc2ccccc2o1	9.4*	6	-0.24	16	-23	-5
CC(C)(C)C(O)(CC#CCN1CCCC1)c1ccccc1 (stereo not given)	0	·	·	-14	·	·
O=C(NCc1nc2ccccc2[nH]1)c1cc2ccccc2oc1=O	0	86*	-0.016	2	-32	-10
Cc1cccc2cc(CN(CCCN(C)C)C(=S)NCCc3ccccc3)c(=O)[nH]c12	0	·	·	-13	·	·
O=C(c1ccco1)N1CCN(c2c(-c3ccccc3)c3cc(Cl)ccc3[nH]c2=O)CC1	1	20	0.97	86*	-46	-3
CCOC(=O)C1=C(C)N=C2SCCC(=O)N2C1c1sccc1C (stereo not given)	1	1	0.63	65*	-24	-6
